Bioassay records from PubChem BioAssay.
An excerpt weighted towards active compounds, which were near 3.7% of everything screened.
KCNQ1 block: inhibitors of human KCNQ1 channel, primary screen, cell-based, thallium flux, high-throughput; CHO-K1 KCNQ1, FluxOR thallium flux fluorescence; hits give high values; B-score at 10 µM; hit rate 1.3% among 310,000;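 active = compounds whose thallium flux B-score, printed positive for inhibition, exceeds three library SD while starting fluorescence stays within three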;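 also: channel opened by potassium depolarization with thallium stimulus after 20 min compound exposure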
KCNK3 inh: human KCNK3 channel inhibitors, primary screen, CHO cells, FluxOR thallium flux, B-score; Potassium channel subfamily K member 3 (Homo sapiens), O14649; FluxOR fluorescence; hits give low values; B-score at 10 µM; hit rate 0.84% among 340,000;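 active = B-score under library mean minus 4 SD, starting fluorescence ratio at most library mean plus 5 SD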;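 also: more negative B-score means stronger inhibition of thallium flux through KCNK3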
Kir21 block: inhibitors of mouse Kir2.1 inward-rectifier potassium channel; HEK293-Kir2.1, FluxOR thallium flux fluorescence; hits give low values; B-score at 10 µM; hit rate 0.85% among 310,000;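 active = fluorescence ratio B-score at or below minus 3 SD of library scores, with starting-brightness B-score within 2 SD, cut at about -4.2 in these data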;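 also: channel flux triggered by added potassium and thallium sulfate stimulus; B-score of peak minus minimum fluorescence over baseline after thallium stimulus; more negative B-score means stronger Kir2.1 block with less thallium influx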
KCNK9 inh: KCNK9 potassium channel inhibitors, primary screen, HEK293 cells, thallium flux | FluxOR thallium flux fluorescence; hits give low values | B-score at 10 µM | hit rate 1.2% among 310,000 | AID 488922, 2010;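 active = ratio B-score over 3 SD below the library mean, with starting fluorescence within 5 SD of its mean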;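 also: negative B-score means less thallium flux so channel inhibition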
KCNQ1 act: potentiators or activators of KCNQ1 channel, primary screen, cell-based, thallium flux, high-throughput; CHO-K1 KCNQ1, thallium flux FluxOR fluorescence; hits give high values; Potassium voltage-gated channel subfamily KQT member 1 (Homo sapiens), P51787; hit rate 0.35% among 310,000; B-score at 10 µM; AID 2648, 2010;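 active = fluorescence ratio B-score, a plate-corrected score, at least three library SD, with initial intensity B-score within 5 SD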
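Medium – assay buffer, equal DMSO in all wells · Material – CHO-K1 cell line with stable KCNQ1 potassium channel expression · Signal – kinetic FluxOR thallium fluorescence, 10-s 1-Hz baseline, 110-s post-stimulus read · Compound – single concentration per compound, DMSO matched to controls · Schedule – 37 °C overnight plating, 90-min dark dye load, 20-min compound pretreatment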
hERG protect: hERG rescue from dofetilide block, primary screen, cell-based, CHO-hERG, FluxOR thallium flux, dofetilide IC70; activation (rescue from dofetilide block), less the hit threshold, % at 10 µM; hit rate 0.51% among 310,000; dofetilide IC70 present; AID 1511, 2009;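 active = activation above the mean of controls blocked by dofetilide plus 5 SD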;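 also: thallium influx through hERG after potassium depolarization seen as dye fluorescence rise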
KCNK9 block conf: KCNK9 potassium channel inhibitors, confirmation, HEK293 cells, thallium flux, duplicate. shares compounds with KCNK9 inh. FluxOR thallium flux fluorescence. inhibition, % at 10 µM. hit rate 43% among 4,900;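 active = thallium signal inhibited by more than 5 SD of the compound-free buffer control wells, on both duplicate plates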;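 also: 0% = assay buffer control wells without compound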
Kir21 sel: mouse Kir2.1 channel inhibition, confirmation, selectivity assay for KCNK9 modulator project, cell-based, HEK293, thallium flux. inhibition, % at 10 µM. shares compounds with KCNK9 inh. AID 492993, 2010. Kir2.1 cells, FluxOR thallium flux fluorescence. hit rate 4% among 4,900;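 active = thallium signal drop more than 5 SD beyond the mean of the no-compound control wells, seen in both duplicate plates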;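 also: signal is fluorescence rise after thallium addition divided by baseline fluorescence; plate controls were assay buffer only for no effect and full block by chlorpromazine control for full effect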
KCNK9 uninduced: thallium flux in non-induced HEK293 cells, confirmation, counter-screen for KCNK9 inhibitor project, cell-based, second counter screen, non-induced KCNK9-HEK293; shares compounds with KCNK9 inh; FluxOR thallium flux; inhibition, % at 10 µM; hit rate 40% among 4,900;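 active = thallium signal drop beyond 5 SD of the untreated control mean, on both duplicate plates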;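 also: plate controls were buffer only IC0 wells for no effect and SID17386958 at its maximal inhibitory level for full effect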
An asterisk follows results filed as active; i = inactive; / = no result given.

SMILES	KCNQ1 block	KCNK3 inh	Kir21 block	KCNK9 inh	KCNQ1 act	hERG protect	KCNK9 block conf	Kir21 sel	KCNK9 uninduced
Cc1ccc(Cl)c(OCCN2CCc3ccccc3C2)c1	i	i	-0.17	i	i	-1.7	i	i	i
O=S(=O)(c1ccc(Cl)s1)N1CCN(CCc2ccccc2)CC1	i	i	0.66	i	i	-7.4	i	i	i
CCOC(=O)c1cc(C(=O)NC(C)c2ccccc2)c(C)[nH]c1=O (stereo unspecified)	i	i	-1.06	i	i	-2.8	/	/	/
Cc1ccc(SCc2ccc(C(=O)N3CCCC3)cc2)cc1	i	i	-1.73	i	i	5.7*	i	i	i
O=c1[nH]cnc2scc(-c3ccc(Br)cc3)c12	i	i	1.22	i	i	3.2	/	/	/
O=C(N/N=C/c1ccccc1F)NC12CC3CC(CC(C3)C1)C2	i	i	1.15	i	i	2.6	/	/	/
O=C(Nc1ncc(Cc2ccccc2)s1)c1cccs1	i	i	0.03	i	i	-6.9	/	/	/
COc1ccc(C(=O)CCc2ccccc2)c(O)c1	i	i	2.04	i	i	-4.8	/	/	/
COCc1cc(=O)[nH]c(/N=C(\N)Nc2cccc(Cl)c2)n1	i	i	0.7	i	i	-8.2	/	/	/
O=C(NCCOc1ccccc1)C1CCC(=O)N(CCc2ccc(Cl)cc2)C1 (stereo unspecified)	i	i	-0.29	i	i	-7.3	/	/	/
COc1ccc(C(=O)NC(C)c2ccc(-n3ccnc3)cc2)c(OC)c1 (stereo unspecified)	i	i	-0.32	i	i	-2.4	/	/	/
Cn1nc(C(=O)Nc2nc3ccc(S(C)(=O)=O)cc3s2)ccc1=O	i	i	0.56	i	i	-5.8	/	/	/
Cc1ccc(C(=O)CCC(=O)N2CCN(c3ccccc3O)CC2)cc1	i	i	1.35	i	i	-10.6	/	/	/
COc1ccccc1C(C)NC(=O)c1ccc(NC(=O)CC2SC(N3CCCC3)=NC2=O)cc1 (stereo unspecified)	/	i	/	/	/	/	/	/	/
COCCN(C(=S)Nc1cccc(C)c1)C(C)c1cccnc1 (stereo unspecified)	i	i	-1.53	i	i	-14.3	/	/	/
COC(=O)c1c(NC(C)=O)csc1C	i	i	0.07	i	i	-7.3	/	/	/
O=C(Nc1ccccc1C(=O)O)c1ccc(CN2C(=O)c3ccccc3C2=O)cc1	i	i	1.2	i	i	-1.6	/	/	/
O=C(COC(=O)CCNS(=O)(=O)c1cccc(C(F)(F)F)c1)NC(=O)NC1CCCCC1	i	i	-0.39	-14.5*	i	-12.9	61.0%*	i	31.0%*
COC(=O)C1=C(C)NC2=C(C(=O)CCC2)C1c1ccsc1 (stereo unspecified)	i	/	0.1	i	i	0.3	/	/	/
O=C(COC(=O)CN1C(=O)C2CCCCC2C1=O)Nc1cc(F)ccc1F (stereo unspecified)	/	i	/	/	/	/	/	/	/
CC1CCN(CC(=O)Nc2cc(C(F)(F)F)ccc2Cl)CC1	i	i	-2.16	i	i	-8.8	/	/	/
COc1ccc(NCc2nc3ccccc3n2CCOc2ccccc2)cc1	i	i	-4.55*	-11.2*	i	-5.4	i	i	33.0%*
CCC(C)(C)n1nnnc1C(c1cccs1)N1CCc2ccccc21 (stereo unspecified)	i	i	-1.14	-9.17*	i	-8.9	51.0%*	i	35.5%*
CCOCCn1c(N2CCCC2)nc2c1c(=O)[nH]c(=O)n2C	i	i	-1.93	i	i	-12.4	/	/	/
O=C(O)Cc1cn(Cc2cccc(Cl)c2)c2ccccc12	i	i	-0.29	i	i	-8.5	/	/	/
SMILES	KCNQ1 block	KCNK3 inh	Kir21 block	KCNK9 inh	KCNQ1 act	hERG protect	KCNK9 block conf	Kir21 sel	KCNK9 uninduced
CCOC(=O)c1[nH]c(C)c(C(=O)N2CCN(c3ccc(OC)cc3)CC2)c1C	i	i	-0.71	i	i	-5.8	/	/	/
O=C(NCCc1cccc(C(F)(F)F)c1)C1CCC(=O)N(Cc2ccc(Cl)cc2)C1 (stereo unspecified)	i	i	0.05	i	i	-13.2	/	/	/
CCOc1ccccc1NC(=O)NNC(=O)c1ccc2ccccc2c1	i	i	-0.31	i	i	-6.3	/	/	/
Cc1sc(-c2ccccn2)nc1OC(=O)c1ccc(Cl)cc1	i	i	1.22	i	i	-8.0	/	/	/
Cc1cccnc1Nc1nc(-c2ccccc2)cs1	i	i	0	i	i	-1.4	i	i	26.0%*
NC1=NS(=O)(=O)NC1c1ccc(F)cc1 (stereo unspecified)	i	i	0.48	i	i	-4.8	/	/	/
Cc1cccc(Nc2nc(N)nc(-c3oc4ccccc4c3C)n2)c1	i	i	3.25	-8.87*	i	0.4	35.0%*	i	i
O=C(c1cc([N+](=O)[O-])ccc1Cl)N1CCN(Cc2ccccc2)CC1	i	i	-0.11	i	i	-4.4	/	/	/
C=CCN1CCN(C(c2ccc(OC)c(OC)c2)c2nnnn2C(C)(C)C)CC1 (stereo unspecified)	i	i	1	i	i	-4.3	/	/	/
O=C(CC(c1ccccc1)c1cc(Br)ccc1O)NCc1ccco1 (stereo unspecified)	i	-11.3*	-2.41	-10.9*	i	-17.1	48.0%*	i	i
Cc1cc(S(=O)(=O)N2CCN(Cc3ccccc3)CC2)c(C)s1	i	i	-2.1	i	i	-8.8	i	i	i
